From ChEMBL document CHEMBL4715736, “Identification of anticancer agents based on the thieno[2,3-b]pyridine and 1H-pyrazole molecular scaffolds” (2016)

Legend:
Format in all cases: functional
NCI/ADR-RES [1] = assay: Growth inhibition of human NCI/ADR-RES cells assessed as cell growth at 0.1 uM incubated for 48 hrs by sulforhodamine B assay relative to control; details: read-out: Activity
SK-MEL-28 = assay: Growth inhibition of human SK-MEL-28 cells assessed as cell growth at 100 uM incubated for 48 hrs by sulforhodamine B assay relative to control; details: read-out: Activity
UACC-62 = assay: Growth inhibition of human UACC-62 cells assessed as cell growth at 100 uM incubated for 48 hrs by sulforhodamine B assay relative to control; details: read-out: Activity
NCI/ADR-RES [2] = assay: Growth inhibition of human NCI/ADR-RES cells assessed as cell growth at 1 uM incubated for 48 hrs by sulforhodamine B assay relative to control; details: read-out: Activity
PC-3 = assay: Growth inhibition of human PC-3 cells assessed as cell growth at 1 uM incubated for 48 hrs by sulforhodamine B assay relative to control; details: read-out: Activity
SK-MEL-5 = assay: Growth inhibition of human SK-MEL-5 cells assessed as cell growth at 100 uM incubated for 48 hrs by sulforhodamine B assay relative to control; details: read-out: Activity
U-251 = assay: Growth inhibition of human U-251 cells incubated for 48 hrs by sulforhodamine B assay
Summary of the method: (§1)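 NCI DTP 60-line human tumour panel. Dose-response curves were run only for ligands active in the initial 10 µM screen. GI50 (concentration giving 50% of maximal inhibition of proliferation) and TGI (concentration giving total growth inhibition) were derived from these curves.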

HOP-62 = assay: Growth inhibition of human HOP-62 cells assessed as cell growth at 100 uM incubated for 48 hrs by sulforhodamine B assay relative to control; details: read-out: Activity
786-0 = assay: Growth inhibition of human 786-0 cells assessed as cell growth at 100 uM incubated for 48 hrs by sulforhodamine B assay relative to control; details: read-out: Activity
HCT-15 = assay: Growth inhibition of human HCT-15 cells assessed as cell growth at 0.01 uM incubated for 48 hrs by sulforhodamine B assay relative to control; details: read-out: Activity
HOP-92 = assay: Growth inhibition of human HOP-92 cells assessed as cell growth at 1 uM incubated for 48 hrs by sulforhodamine B assay relative to control; details: read-out: Activity
A498 [3] = assay: Growth inhibition of human A498 cells assessed as cell growth at 0.01 uM incubated for 48 hrs by sulforhodamine B assay relative to control; details: read-out: Activity
Summary of the method: (§2)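 NCI Developmental Therapeutics Program NCI60 panel. Compounds that were active in the 10 µM one-dose screen went on to dose–response testing. Growth at each concentration is expressed relative to untreated control (100%). GI50 (concentration giving 50% of maximal inhibition of proliferation) and TGI (concentration giving total growth inhibition) were derived from the curves.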

A498 [4] = assay: Growth inhibition of human A498 cells assessed as cell growth at 100 uM incubated for 48 hrs by sulforhodamine B assay relative to control; details: read-out: Activity; summary of the method: as §2
K562 = assay: Growth inhibition of human K562 cells assessed as cell growth at 100 uM incubated for 48 hrs by sulforhodamine B assay relative to control; details: read-out: Activity
CCRF-CEM = assay: Growth inhibition of human CCRF-CEM cells assessed as cell growth at 1 uM incubated for 48 hrs by sulforhodamine B assay relative to control; details: read-out: Activity; summary of the method: as §2
SF-539 [5] = assay: Growth inhibition of human SF-539 cells assessed as cell growth at 0.1 uM incubated for 48 hrs by sulforhodamine B assay relative to control; details: read-out: Activity
SN12C = assay: Growth inhibition of human SN12C cells assessed as cell growth at 1 uM incubated for 48 hrs by sulforhodamine B assay relative to control; details: read-out: Activity
T47D [6] = assay: Growth inhibition of human T47D cells assessed as cell growth at 0.1 uM incubated for 48 hrs by sulforhodamine B assay relative to control; details: read-out: Activity
Malme-3M = assay: Growth inhibition of human Malme-3M cells assessed as cell growth at 100 uM incubated for 48 hrs by sulforhodamine B assay relative to control; details: read-out: Activity
ACHN [7] = assay: Growth inhibition of human ACHN cells assessed as cell growth at 100 uM incubated for 48 hrs by sulforhodamine B assay relative to control; details: read-out: Activity
ACHN [8] = assay: Growth inhibition of human ACHN cells assessed as cell growth at 0.1 uM incubated for 48 hrs by sulforhodamine B assay relative to control; details: read-out: Activity
NCI-H23 [9] = assay: Growth inhibition of human NCI-H23 cells assessed as cell growth at 1 uM incubated for 48 hrs by sulforhodamine B assay relative to control; details: read-out: Activity
HT-29 = assay: Growth inhibition of human HT-29 cells incubated for 48 hrs by sulforhodamine B assay
Summary of the method: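 NCI60 panel at the NCI Developmental Therapeutics Program. Only compounds active in the 10 µM screen went to dose-response testing. GI50, the concentration giving 50% of maximal inhibition of proliferation, and TGI, the concentration giving total growth inhibition, were derived from the dose-response curves.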

NCI-H23 [10] = assay: Growth inhibition of human NCI-H23 cells assessed as cell growth at 0.01 uM incubated for 48 hrs by sulforhodamine B assay relative to control; details: read-out: Activity
MDA-MB-468 = assay: Growth inhibition of human MDA-MB-468 cells assessed as cell growth at 0.01 uM incubated for 48 hrs by sulforhodamine B assay relative to control; details: read-out: Activity
T47D [11] = assay: Growth inhibition of human T47D cells incubated for 48 hrs by sulforhodamine B assay; details: for CC50: read-out: LC50 (the source's name); summary of the method: as §1
OVCAR-3 = assay: Growth inhibition of human OVCAR-3 cells assessed as cell growth at 1 uM incubated for 48 hrs by sulforhodamine B assay relative to control; details: read-out: Activity
HCC 2998 [12] = assay: Growth inhibition of human HCC 2998 cells assessed as cell growth at 1 uM incubated for 48 hrs by sulforhodamine B assay relative to control; details: read-out: Activity; summary of the method: as §2
HCC 2998 [13] = assay: Growth inhibition of human HCC 2998 cells assessed as cell growth at 0.01 uM incubated for 48 hrs by sulforhodamine B assay relative to control; details: read-out: Activity; summary of the method: as §2
SF-539 [14] = assay: Growth inhibition of human SF-539 cells assessed as cell growth at 100 uM incubated for 48 hrs by sulforhodamine B assay relative to control; details: read-out: Activity
SR = assay: Growth inhibition of human SR cells assessed as cell growth at 1 uM incubated for 48 hrs by sulforhodamine B assay relative to control; details: read-out: Activity
Hs-578T = assay: Growth inhibition of human Hs-578T cells assessed as cell growth at 0.01 uM incubated for 48 hrs by sulforhodamine B assay relative to control; details: read-out: Activity
RPMI-8226 = assay: Growth inhibition of human RPMI-8226 cells assessed as cell growth at 0.01 uM incubated for 48 hrs by sulforhodamine B assay relative to control; details: read-out: Activity
MDA-MB-435 = assay: Growth inhibition of human MDA-MB-435 cells assessed as cell growth at 0.01 uM incubated for 48 hrs by sulforhodamine B assay relative to control; details: read-out: Activity
SK-OV-3 = assay: Growth inhibition of human SK-OV-3 cells assessed as cell growth at 100 uM incubated for 48 hrs by sulforhodamine B assay relative to control; details: read-out: Activity

COc1cccc(NC(=O)c2sc3nc4c(cc3c2N)CN(Cc2ccccc2)CC4)c1
growth at 0.1 µM (NCI/ADR-RES [1]): 97% | growth at 100 µM (SK-MEL-28): -30% | growth at 100 µM (UACC-62): -34% | growth at 1 µM (NCI/ADR-RES [2]): 63% | growth at 1 µM (PC-3): 73% | growth at 100 µM (SK-MEL-5): -34% | GI50 (U-251): 2740 nM | LC50 (concentration killing 50% of cells) (U-251): 88.7 µM | TGI (U-251): 19.2 µM | growth at 100 µM (HOP-62): -71% | growth at 100 µM (786-0): -47% | growth at 0.01 µM (HCT-15): 92% | growth at 1 µM (HOP-92): 64% | growth at 0.01 µM (A498 [3]): 94% | growth at 100 µM (A498 [4]): -47% | growth at 100 µM (K562): 8% | growth at 1 µM (CCRF-CEM): 82% | growth at 0.1 µM (SF-539 [5]): 92% | growth at 1 µM (SN12C): 85% | growth at 0.1 µM (T47D [6]): 94% | growth at 100 µM (Malme-3M): -42% | growth at 100 µM (ACHN [7]): -3% | growth at 0.1 µM (ACHN [8]): 101% | growth at 1 µM (NCI-H23 [9]): 89% | GI50 (HT-29): 3750 nM | LC50 (HT-29): 56.2 µM | TGI (HT-29): 15.2 µM | growth at 0.01 µM (NCI-H23 [10]): 100% | growth at 0.01 µM (MDA-MB-468): 92% | GI50 (T47D [11]): 4.62 µM | TGI (T47D [11]): 47.3 µM | CC50 (T47D [11]): > 100 µM | growth at 1 µM (OVCAR-3): 82% | growth at 1 µM (HCC 2998 [12]): 86% | growth at 0.01 µM (HCC 2998 [13]): 97% | growth at 100 µM (SF-539 [14]): -75% | growth at 1 µM (SR): 25% | growth at 0.01 µM (Hs-578T): 88% | growth at 0.01 µM (RPMI-8226): 98% | growth at 0.01 µM (MDA-MB-435): 93% | growth at 100 µM (SK-OV-3): -66%

Cc1cccc(NC(=O)c2sc3nc4c(cc3c2N)C(=O)CCC4)c1
growth at 0.1 µM (NCI/ADR-RES [1]): 69% | growth at 100 µM (SK-MEL-28): -15% | growth at 100 µM (UACC-62): 33% | growth at 1 µM (NCI/ADR-RES [2]): 15% | growth at 1 µM (PC-3): 29% | growth at 100 µM (SK-MEL-5): -30% | GI50 (U-251): 261 nM | LC50 (concentration killing 50% of cells) (U-251): ≥ 100 µM | TGI (U-251): ≥ 100 µM | growth at 100 µM (HOP-62): 1% | growth at 100 µM (786-0): 2% | growth at 0.01 µM (HCT-15): 88% | growth at 1 µM (HOP-92): 50% | growth at 0.01 µM (A498 [3]): 68% | growth at 100 µM (A498 [4]): -53% | growth at 100 µM (K562): 17% | growth at 1 µM (CCRF-CEM): 31% | growth at 0.1 µM (SF-539 [5]): 75% | growth at 1 µM (SN12C): 42% | growth at 0.1 µM (T47D [6]): 78% | growth at 100 µM (Malme-3M): -16% | growth at 100 µM (ACHN [7]): -21% | growth at 0.1 µM (ACHN [8]): 91% | growth at 1 µM (NCI-H23 [9]): 35% | GI50 (HT-29): 199 nM | LC50 (HT-29): ≥ 100 µM | TGI (HT-29): ≥ 100 µM | growth at 0.01 µM (NCI-H23 [10]): 99% | growth at 0.01 µM (MDA-MB-468): 93% | TGI (T47D [11]): > 100 µM | CC50 (T47D [11]): > 100 µM | growth at 1 µM (OVCAR-3): -7% | growth at 1 µM (HCC 2998 [12]): 28% | growth at 0.01 µM (HCC 2998 [13]): 97% | growth at 100 µM (SF-539 [14]): -25% | growth at 0.01 µM (Hs-578T): 88% | growth at 0.01 µM (RPMI-8226): 99% | growth at 0.01 µM (MDA-MB-435): 87% | growth at 100 µM (SK-OV-3): -16%
